APP 5'UTR act: activates APP 5'UTR luciferase reporter; hit rate 1% among 190,000; activation, % at 2 µM; SH-SY5Y APP 5'UTR luciferase reporter, luminescence; zero percent = DMSO vehicle wells;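 active = activation above a set limit, based on mean plus 3 SD of controls, cut at about 140% in these data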
STAT1 activator: STAT1 signaling activation; NIH 3T3 STAT1-luciferase reporter, IFN-gamma, luminescence; 100% = IFN-gamma alone, no compound; activation (% of control), % at 5.5 µM; hit rate 2.6% among 200,000;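 active = activation above the screen-wide mean activation plus 3 SD, cut at about 130% in these data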
NF-kB neuron act: NF-kB expression increase, human neuronal cells; NF-kB reporter expression; stronger effect = higher value; fold change at 12.5 µM; hit rate 1.6% among 190,000; in the data active = fold change above about 3.3
STAT3 activator: STAT3 signaling activation | U3A cells, IL-6 STAT3-luciferase reporter, luminescence; 100% = signal with IL-6 EC80 alone | activation (% of control), % at 5.6 µM | hit rate 0.91% among 190,000 | AID 871;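 active = activation above the screen-wide mean of compound activation plus 3 SD, cut at about 130% in these data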
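Material: STAT3-luciferase reporter U3A cells; Probe or stimulus: IL-6 (33 ng/mL); Incubation: compound pre-incubation 1 h before IL-6, then 6 h stimulation at 37 °C; Technique: luminescence from STAT3-driven luciferase reporter; Evaluation: % activation versus median of IL-6-stimulated wells; Controls: IL-6-only high control.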
STAT1 inh: reduces IFN-gamma driven STAT1 reporter signal; NIH 3T3 STAT1-luciferase reporter, luminescence; inhibition, % at 5.5 µM; hit rate 0.35% among 200,000;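 active = inhibition above a set limit, the mean inhibition across all tested compounds plus 3 SD, cut at about 34% in these data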
STAT3 blocker: inhibitors of IL-6 induced STAT3 signaling. U3A cells, IL-6 STAT3-luciferase reporter, luminescence; host cell line lacks STAT1. inhibition, % at 5.5 µM. hit rate 0.89% among 190,000. AID 862;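 active = inhibition above the mean inhibition across all screened compounds plus 3 SD, cut at about 44% in these data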
Each line names hits and unclear results; the compound was inactive in the other large screens. The list is not random: actives were taken first. Their share in the collection is about 4.9%.

COc1cccc(C(=O)Nc2nnc(C(C)C)s2)c1	APP 5'UTR act 198, STAT1 activator 136 (no result: NF-kB neuron act)
COc1ccc(-n2c3c(c(=O)[nH]c2=O)C(NC(C)=O)(C(F)(F)F)C(=O)N3)cc1 (configuration not stated)	none
CC(C)(C)c1ccc(/C=N/NC(=O)c2ccccn2)cc1	APP 5'UTR act 167.6, STAT1 inh 42.7, STAT3 blocker 68.3
CCOc1ncccc1C(=O)OCC(=O)c1cc(C)n(Cc2ccco2)c1C	APP 5'UTR act 164, NF-kB neuron act 4.6
O=c1[nH][nH]cc1C=Nc1cc(Cl)ccc1O	NF-kB neuron act 4.2
COc1ccc(-c2n[nH]c(=S)n2-c2ccc3c(c2)OCCO3)cc1	none
C#CCSc1nnc(-c2ccc(C)cc2)o1	STAT1 activator 129, NF-kB neuron act 3.7
O=C(Nc1ccccc1)N1CCN(c2nc3ccccc3s2)CC1	none
O=C(NCCc1cn2ccccc2n1)c1cc(COc2ccc3ncccc3c2)on1	none
COCCCNC(=S)N1CCC(NC(=O)c2ccco2)CC1	none
O=C1N/C(=C/c2ccc(N3CCCC3)cc2)C(=O)N1c1ccccc1	STAT1 activator 131
Fc1cccc(Cc2noc(CN3CCCCC3CCc3ccccn3)n2)c1 (configuration not stated)	none
O=C(N/N=C/c1cccc(O)c1)c1csc2ccccc12	none
Cc1ccc2nc(-c3ccc(NC(=O)CSc4nccc(=O)[nH]4)cc3)sc2c1	APP 5'UTR act 143.8, STAT1 activator 134.5
CN1CCN(Cc2cc(COCc3ccccc3)c3cccnc3c2O)CC1	NF-kB neuron act 5.35
CCOC(=O)c1c(CC(C)C)csc1NC(=O)COC(=O)c1cc(OC)c(OC)cc1[N+](=O)[O-]	none
c1ccc(-c2ccc(-c3nc(-c4cccnc4)no3)cc2)cc1	APP 5'UTR act 136, STAT1 activator 137, NF-kB neuron act 5.3
COc1ccc(CN(C)C(=O)COC(=O)c2c(-c3ccccc3Cl)noc2C)cc1	none
Cc1sc(NC(=S)NC(=O)CCc2ccccc2)c(C(N)=O)c1C	STAT3 activator 156
CN(C)/C=C/C(=O)c1cnc(-c2ccccc2Cl)s1	STAT1 activator 139.2, NF-kB neuron act 3.52
CCN1C(=O)[C@H]2[C@H]3[C@H](O)[C@H](O)C/C(=N\O[C@H](C)c4cn([C@H](CO)Cc5ccccc5)nn4)[C@@H]3CC[C@H]2C1=O	none
CCN(CC)c1ccc(/C=N/NC(=O)c2ccc([N+](=O)[O-])cc2)cc1	none
CCNC(=O)O/N=C(\C)c1sc(-c2ccc(Cl)cc2)nc1C	APP 5'UTR act 160.4, STAT1 activator 143.8, NF-kB neuron act 7.07
Cc1cc2c(ncn2Cc2ccccc2)c(N)c1C	none
Cc1ccc(-c2cn3cccc(C)c3n2)cc1	APP 5'UTR act 154.4, NF-kB neuron act 7.72
CC(C)CCNC(=O)c1cccc(C(=O)NCCC(C)C)c1	none
CCCCCOc1ccc(Br)cc1/C(C)=N/NC1=NCCN1	none
CCOC(=O)c1[nH]c2ccc(OC)cc2c1NS(=O)(=O)c1ccc(OC)cc1OC	none
CSc1cccc(NC(=O)N2CCCC(CNS(=O)(=O)Cc3ccccc3)C2)c1 (configuration not stated)	none
Cc1cccc(Cn2nc(-n3cccc3)c3c(C)cc(C)nc32)c1	none
CC(C)Cc1cc(C(=O)N2CCCC(CCC(=O)N(C)CCc3ccccn3)C2)no1 (configuration not stated)	none
O=C(Nc1ccc2c(c1)OCO2)c1cccs1	NF-kB neuron act 3.4
Cc1cc(=O)oc2cc(OCC(=O)OCC(=O)NCCc3ccccc3)ccc12	none
COc1ccccc1NS(=O)(=O)c1ccc(O)c(C(=O)OCC(=O)N2c3ccccc3CC2C)c1 (configuration not stated)	none
O=C(Nc1ccccc1C(=O)N/N=C/c1ccncc1)c1ccccc1	STAT1 inh 54, STAT3 blocker 67
CC(NC(=O)Nc1nnc(C(F)(F)F)s1)(C(F)(F)F)C(F)(F)F	STAT1 inh 62, STAT3 blocker 82
CC1=C(C(=O)OCC2CCCO2)C(c2coc3ccc(Cl)cc3c2=O)C2=C(CCCC2=O)N1 (configuration not stated)	STAT3 activator 134
Cc1nnc2sc(SCC(=O)Nc3nccs3)nn2c1=O	none
Cc1ccc(-c2nn(-c3ccccc3)cc2C(=O)Nc2ccc(C(=O)O)cc2)cc1	STAT1 activator 130
O=C(CCc1nnc(-c2ccsc2)o1)N1CCc2c(Cl)cccc2C1	STAT1 activator 129
COc1cccc(C(=O)/C=C/Nc2cc(C)ccc2O)c1	STAT1 activator 134, NF-kB neuron act 25
NNc1nc2c(-c3ccc(F)cc3)nnn2c2ccccc12	STAT1 activator 141
Cc1ccc(NC(=O)c2ccc(Cl)nc2)cc1	STAT1 activator 130.6
Clc1ccc(C2=Nc3cc(Cl)ccc3OC2)cc1	STAT1 activator 135.4, NF-kB neuron act 3.37
